Sampled rows, rich in hits. Any-hit rate of the full collection: about 1.6%.
TPT1 inh: C. albicans TPT1 enzyme inhibition; inhibition, % at 5 µM; recombinant caTPT1, FP RNA substrate dephosphorylation; 300,000 compounds, 0.81% hits; AID 1962;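 active means inhibition above the mean of all tested compounds plus 3 SD, set per screening campaign, cut at about 24% in these data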
HNF4A DNA FP: change in binding of human HNF4 alpha to DNA. 360,000 compounds, 0.3% hits. activity change, % at 10 µM. P41235. HNF4a-FITC DNA binding, fluorescence polarization, 1 h. AID 1224865; in the data active means activity change above about 30%, passing the limit was not always enough
PKA-R2B act: activates the human PKA-R2B holoenzyme complex; 340,000 compounds, 0.079% hits; activation, % at 11.4 µM; AID 504700; PKA-R2B holoenzyme dissociation, Cy5-IP20 fluorescence polarization; R2B truncated from residue 108, S112A mutant; 0% DMSO only, 100% 113 µM cGMP;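 active means activation above a cutoff set at the mean over all compounds plus 3 SD, cut at about 18% in these data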;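 further: higher means more holoenzyme dissociation and a rise in polarization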
CSN deneddyl inh: CSN deneddylation inhibition; 360,000 compounds, 0.38% hits; Purified CSN, SCF-Nedd8-OG deneddylation, fluorescence polarization; Q92905; inhibition, % at 12.5 µM; AID 651999;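 active means pattern-corrected inhibition above about 35%, with an unprinted fluorescence ratio check between 0.5 and 1.5, limit read from the data, passing the limit was not always enough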
Target sequence (Q92905 whole entry, looked up, one chain of several): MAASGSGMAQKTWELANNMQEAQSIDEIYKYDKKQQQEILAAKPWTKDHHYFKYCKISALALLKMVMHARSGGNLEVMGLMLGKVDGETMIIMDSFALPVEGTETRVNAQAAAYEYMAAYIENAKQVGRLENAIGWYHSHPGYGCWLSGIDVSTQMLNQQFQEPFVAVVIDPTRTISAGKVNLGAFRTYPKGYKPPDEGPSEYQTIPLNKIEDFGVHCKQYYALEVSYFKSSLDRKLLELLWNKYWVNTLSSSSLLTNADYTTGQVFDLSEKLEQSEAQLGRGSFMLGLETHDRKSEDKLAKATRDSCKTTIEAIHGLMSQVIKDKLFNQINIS
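Schedule: reaction 90 min, room temperature / Assay system: HEK293T-derived human Csn5 enzyme / Input: Csn5 at 0.24 nM final / Measure: inhibition of Csn5 cleavage, % / Control set: substrate-only high control, full reaction low control / Technique: fluorescence polarization of the substrate / Buffer or medium: Tris/NaCl/DTT buffer, pH 7.5 / Reagent: SCFSkp2-Nedd8OG substrate at 10 nM final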
Rpn11 inh: inhibitors of human proteasome Rpn11; human 26S proteasome, Ub4-pepOG fluorescence polarization; 20S core pre-blocked with epoxomicin; calls only at 20 µM; 360,000 compounds, 0.59% hits; AID 588493;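 active means inhibition at 20 µM, scaled to each plate's controls, above about 33%, limit read from the data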
PKA-R1A activ: PKA-R1A complex activation | PKA-R1A dissociation, Cy5-IP20 fluorescence polarization; scaled: DMSO 0%, 113 µM cGMP 100% | activation, % at 11.4 µM | 340,000 compounds, 0.083% hits | AID 504707;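 active means percent activation above the mean of all tested compounds plus 3 SD, cut at about 19% in these data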;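 further: higher means more PKAc released from R1A so a rise in polarization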
caTPT1 confirm: confirmation of Candida albicans TPT1 inhibitors. shares compounds with TPT1 inh. 2,400 compounds, 74% hits. inhibition, % at 5 µM. recombinant caTPT1, fluorescence polarization, RNase T1 coupled. AID 2149;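 active means inhibition above the primary screen limit, the mean inhibition of all tested compounds plus 3 SD, cut at about 25% in these data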
RNase T1 counter: blocks Aspergillus oryzae RNase T1, a TPT1 counter-screen; 2,400 compounds, 83% hits; inhibition, % at 5 µM; shares compounds with TPT1 inh; AID 2153; RNase T1 cleavage, fluorescence polarization, 1536-well;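 active means inhibition above the solvent-only control well mean plus 3 SD, limit set per screening run, cut at about 23% in these data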;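 further: inhibitors block cleavage so intact labeled substrate keeps polarization high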
Target sequence (P00651 whole entry, looked up): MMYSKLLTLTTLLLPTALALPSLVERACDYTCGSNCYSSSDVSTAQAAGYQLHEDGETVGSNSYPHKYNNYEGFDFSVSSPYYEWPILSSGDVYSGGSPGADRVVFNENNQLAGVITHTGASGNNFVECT
Numbers stand for hits; n = inactive; x = not tested or not shown; + = active, no number.

SMILES	TPT1 inh	HNF4A DNA FP	PKA-R2B act	CSN deneddyl inh	Rpn11 inh	PKA-R1A activ	caTPT1 confirm	RNase T1 counter
O=C1N(Cc2cccc(Cl)c2)C[C@@H]2C[C@@H](c3c[nH]c4ccccc34)N3CCC[C@@]123	25.6	85.5	n	49.2	x	n	30.1	40.3
CC(=O)c1ccccc1NCC(=O)Nc1ccc(C)cc1	+	n	n	n	n	n	n	29.0
N#CC1=C(N)Oc2cc(O)ccc2C1c1ccccc1 (stereo unspecified)	n	n	n	n	n	n	x	x
N#CC1=C(N)SC(N)=C(C#N)C1c1cccc(O)c1	99.7	n	n	n	x	n	107.8	111.7
Cc1cc(SCC(=O)c2cc3ccccc3o2)nc2ccccc12	66.5	n	n	n	x	n	n	n
O=C(Cc1ccccc1)Nc1ccc(N2CCCC2)cc1	36	n	n	n	n	n	n	26
Cc1cccc(NC(=O)c2sc3nc4c(c(-c5cccs5)c3c2N)CN(C)CC4)c1	38	n	n	n	n	n	28	35
CC(NC(=O)Cn1cc([N+](=O)[O-])cn1)c1ccc(C(C)(C)C)cc1 (stereo unspecified)	n	n	n	n	n	n	x	x
Cc1cc(OC(C)C(=O)N2CCN(c3ccccc3)CC2)c2c(C)c(C)c(=O)oc2c1 (stereo unspecified)	28.8	n	n	n	n	n	n	n
O=C(CSc1cccc2cccnc12)N/N=C/c1ccc(O)cc1	n	n	n	n	n	n	x	x
C#CCOCCOCCOCCNc1nc(N2CCN(C(=O)CCCCCCCCCCNC(=O)[C@H]([C@@H](C)CC)n3cc(CCCCN=C(N)N)nn3)CC2)nc(N2CCN(C(=O)CCCCCCCCCCNC(=O)[C@H]([C@@H](C)CC)n3cc(CCCCN=C(N)N)nn3)CC2)n1	n	x	x	x	x	x	x	x
CC(C(=O)c1ccc(Br)cc1)[n+]1cccc2ccccc21 (stereo unspecified)	37	n	n	n	x	n	n	26
CC(=O)/C(=N/Nc1ccccc1Cl)Sc1nnc(C(O)c2ccccc2)n1-c1ccccc1 (stereo unspecified)	47.9	n	n	n	n	n	n	n
CN(C)c1ccc(/C=C2\N=C(C(C)(C)C)OC2=O)cc1	117	n	n	n	x	n	129	140
Cn1c(CNC(=O)CNC(=O)c2ccc(C(C)(C)C)cc2)cc(=O)n(C)c1=O	n	n	n	n	n	n	x	x
COc1ccccc1N1CCN(C(=O)CSc2ncccc2-c2nc3ccccc3[nH]2)CC1	n	n	n	n	n	n	x	x
COc1ccc(N2C(=O)CSC2c2ccc3c(c2)OCO3)c(OC)c1 (stereo unspecified)	39.7	n	n	n	n	n	n	n
Cc1ccc(S(=O)(=O)c2cc3ccccc3oc2=O)cc1	n	n	n	n	n	n	x	x
CCC(C)NC(=O)C1c2cc(OC)c(OC)cc2C(=O)N(C)C1c1ccc(OC)cc1 (stereo unspecified)	n	n	n	n	n	n	x	x
CN(C)c1ccc(C(=O)c2ccccc2)cc1	48.4	n	n	n	n	n	n	n
COc1ccc(S(=O)(=O)NNC(=O)Nc2ccc(C)cc2C)c(OC)c1	n	n	n	n	n	n	x	x
CC1(C)CC(=O)C(C=Nc2cc(C(=O)c3ccccc3)ccc2N)=C(O)C1	27	n	n	n	x	n	n	n
Cc1cc(C)n2nc(-c3ccsc3-n3c(C)ccc3C)cc2n1	45	n	n	n	x	n	53	64
COc1ccc(C2=C/C(=C/c3cccnc3)C(=O)O2)cc1OC	80	n	n	n	x	n	80	85
COc1ccc(N=C2NC(=O)/C(=C\c3ccco3)S2)cc1	n	n	n	n	n	n	x	x
SMILES	TPT1 inh	HNF4A DNA FP	PKA-R2B act	CSN deneddyl inh	Rpn11 inh	PKA-R1A activ	caTPT1 confirm	RNase T1 counter
Cc1cccc(NC(=O)Nc2cccnc2)c1C	x	n	n	n	n	n	x	x
Cc1ccc(N2CN(Cc3ccco3)CNC2=S)c(C)c1	47.6	n	n	n	n	n	n	n
COc1ccc(C2CC(c3cccs3)=NN2C(=O)COC(=O)C2CCCCC2)cc1OC (stereo unspecified)	n	n	n	n	n	n	x	x
CC(=O)Nc1cccc(C(=O)/C=C/c2ccc(N(C)C)cc2)c1	102.8	83.1	n	n	x	n	99.9	99.1
CCN(CC)c1ccc(C=C2C(=O)OC3(CCCCC3)OC2=O)cc1	101	n	n	n	x	n	166	156
C#CCOCCOCCOCCNc1nc(N2CCN(C(=O)CCCCCCCCCCNC(=O)Cn3cc(CCCCCN)nn3)CC2)nc(N2CCN(C(=O)CCCCCCCCCCNC(=O)[C@@H](CCC(=O)O)n3cc(CCCCCN)nn3)CC2)n1	n	n	n	n	n	n	x	x
CCN(CC)c1ccc2cc(C#N)c(=O)oc2c1	46.0	n	x	n	n	x	44.5	57.7
CC(=O)Nc1cccc(C(=O)/C=C/c2ccc(/C=C/C(=O)c3cccc(NC(C)=O)c3)cc2)c1	n	x	x	x	x	x	x	x
CCOc1ccc(/C=C/C(=O)c2c(O)cc(C)oc2=O)cc1	45	n	n	n	n	n	n	n
Cc1cc(C(=O)Nc2c(C)n(C)n(-c3ccccc3)c2=O)c2ccccc2n1	n	n	n	n	n	n	x	x
O=C(CSc1nc2c(oc3ccccc32)c(=O)n1CC1CCCO1)NCc1ccc(F)cc1 (stereo unspecified)	x	n	n	n	n	n	x	x
O=C(Cc1ccc(Cl)c(Cl)c1)Nc1ccc(S(=O)(=O)Nc2ncccn2)cc1	n	n	n	n	n	n	x	x
Cc1cccc(C(=O)Oc2ccccc2/C=N/Nc2ccc([N+](=O)[O-])cc2)c1	39.3	n	n	n	n	n	39.0	51.5
CCN(CC)c1ccc(/C=N/N=C(N)N)c(O)c1	49	n	n	n	x	n	93	103
COc1ccc(CCN(C)C(=O)c2ccc(S(=O)(=O)Nc3ccccc3F)cc2)cc1OC	n	n	n	n	n	n	x	x
COCCn1cnnc1SCC(=O)Nc1sc2c(c1C#N)CCC2	x	n	n	n	n	n	x	x
CCOc1ccc(S(=O)(=O)N2CCC(C(=O)Nc3cc(S(C)(=O)=O)ccc3Cl)CC2)cc1	x	n	n	n	n	n	x	x
CCOC(=O)Cn1c(=NC(=O)C2COc3ccccc3O2)sc2cc(S(N)(=O)=O)ccc21 (stereo unspecified)	n	n	n	n	n	n	x	x
CC[C@]12c3[nH]c4ccc(Cl)cc4c3CCN1C(=O)[C@@H](CC(=O)NCc1ccco1)C[C@@H]2C(=O)N1CCN(C(=O)c2ccco2)CC1	x	n	n	n	n	n	x	x
CCn1c2ccccc2c2cc(NC(=O)c3ccc(=O)oc3)ccc21	63.3	n	x	n	n	x	34.5	37.4
Cc1ccc(C)c(OCCSc2nnc(-c3cccnc3)n2N)c1	n	n	n	n	n	n	x	x

Screening data (PubChem BioAssay)
